MPTP inh = blocks calcium-induced mitochondrial swelling; 1.4% of 360,000 active; isolated mouse mitochondria, Ca2+ swelling absorbance, 30 min; inhibition, % at 10 µM; AID 602449;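 active = inhibition of 50% or more, scaled per plate between neutral and stimulator controls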
ATG4B inhibitor = blocks human ATG4B protease cleavage of LC3 substrate; Q9Y4P1; ATG4B cleavage of LC3-PLA2, NBD-HPC fluorescence, 1 h; inhibition, % at 8.33 µM; 0.51% of 340,000 active; AID 504462; in the data active = inhibition above about 40%
Target sequence (Q9Y4P1 whole entry, looked up): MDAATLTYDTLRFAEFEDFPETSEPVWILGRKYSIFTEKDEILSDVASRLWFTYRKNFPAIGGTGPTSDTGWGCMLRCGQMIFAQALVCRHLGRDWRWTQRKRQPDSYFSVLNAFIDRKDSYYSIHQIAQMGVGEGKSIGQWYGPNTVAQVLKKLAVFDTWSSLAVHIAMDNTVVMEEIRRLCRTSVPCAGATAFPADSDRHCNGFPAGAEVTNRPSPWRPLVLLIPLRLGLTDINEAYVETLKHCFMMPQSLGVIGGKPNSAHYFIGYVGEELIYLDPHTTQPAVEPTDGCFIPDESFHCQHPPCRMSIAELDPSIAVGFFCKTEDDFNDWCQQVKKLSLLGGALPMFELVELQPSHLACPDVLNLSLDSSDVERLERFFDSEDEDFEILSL
SKN-1 inh = C. elegans SKN-1 inhibition; C. elegans VP596 Pgst-4::GFP/RFP ratio, acrylamide-induced, 24 h; inhibition, % at 21.8 µM; 0.49% of 360,000 active;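 active = interference check ratio from 0.5 to 1.5 plus GFP to RFP signal ratio inhibition reaching or exceeding a fixed threshold, cut at about 30% in these data, passing the limit was not always enough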
MT1-MMP act inh = blocks activation of human MT1-MMP; P50281; HT1080 RFP-PRO-GFP cells, GFP/RFP ratio fluorescence, overnight; percent of plate control window, DMSO zero; GFP/RFP ratio change, % at 20 µM; 0.061% of 360,000 active;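 active = GFP/RFP ratio change of at least 30% with cell ATP level not reduced by more than half and red fluorescence within 50% of control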
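system = RFP-PRO-GFP reporter HT1080 cells | dosing = 20 µM single dose, 1% DMSO | timing = overnight cell settling, then overnight compound exposure, 37 °C, 5% CO2 | read-out basis = GFP/RFP fluorescence ratio | controls = DMSO and RFP-L50D-GFP cell wells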
Rh123 counter = membrane potential counter-screen of mitochondrial pore inhibitors; shares compounds with MPTP inh; isolated mitochondria, Rhodamine 123 fluorescence; inhibition, % at 10 µM; 78% of 5,000 active; AID 624504; in the data active = inhibition above about 22%
MPTP swell DR = dose response confirmation of mitochondrial permeability transition pore inhibitors; shares compounds with MPTP inh; isolated mitochondria swelling, absorbance; 58% of 780 active; IC50, µM; in the data active = IC50 below about 20 µM
MPTP cs DR = MPTP inhibitor counter-screen activity, dose response; shares compounds with MPTP inh; 49% of 780 active; AID 651564; IC50, µM; isolated mitochondria counterscreen, fluorescence read-out; in the data active = IC50 below about 80 µM
Large screens that a line does not name were inactive (follow-up assays come after a bar, where shown). This is a sample that favours compounds with a hit; in the whole collection about 2.3% have one here.

CCOc1cccc(CNCCO)c1OCc1ccc(Cl)cc1Cl	MPTP inh 94 | Rh123 counter inactive | MPTP swell DR 4.5 | MPTP cs DR 20
O=c1cc(-c2ccccc2Cl)oc2cccc(O)c12	none
O=C(/C=C/NNC(=O)c1cccc(Br)c1)c1cccc(Br)c1	MPTP inh 51.0 | Rh123 counter 58.2
CC(Sc1ccc(Cl)cc1)C(=O)Nc1ccc(S(=O)(=O)N2CCOCC2)cc1 (stereo not drawn)	none
O=C(O)c1ccc(N2CC3CC(C2)c2cccc(=O)n2C3)c(NC(=S)Nc2ccc(Br)cc2)c1 (stereo not drawn)	MPTP inh 89.2 | Rh123 counter 93.0
CCc1ccc(NC(=O)c2[nH]c(C)c(C(C)=O)c2C)cc1	none
COc1[nH]c(/N=C/c2ccccc2)c(C#N)c1C#N	MPTP inh 86.8 | Rh123 counter 33.1
O=C(/C(N=Nc1cccc([N+](=O)[O-])c1)=C(/O)c1ccc(Br)cc1)C(F)(F)F	MPTP inh 78 (no result: ATG4B inhibitor) | Rh123 counter 62
O=C(NCCc1ccncc1)c1ccc2nc(Cc3cccc(Cl)c3)oc2c1	none
Cc1nn(C2CCS(=O)(=O)C2)c(C)c1CN(C)C(=O)c1ccccc1 (stereo not drawn)	none
CCc1cc(-c2nnn(CCC3COCCO3)c2C(C)(C)O)ccc1-c1cn(CCc2c[nH]c3ccccc23)nn1 (stereo not drawn)	none (no result: ATG4B inhibitor)
COc1cc(OC)c(NC(=O)c2cc3ccccc3cc2O)cc1Cl	MPTP inh 90 | Rh123 counter 33
N#CCc1ccc(NS(=O)(=O)c2ccc(C3CCCCC3)cc2)cc1	MPTP inh 82.0 | Rh123 counter 95.5
Cc1cc(C)c(S(=O)(=O)NCc2ccc3c(c2)cc(C)n3C)c(C)c1	none
O=C(O)c1cccc(NS(=O)(=O)c2ccc(C3CCCCC3)cc2)c1	none
CCCN1CCN(C(=O)c2cc(COc3ccc4ncccc4c3)on2)CC1	MPTP inh 86 | Rh123 counter 56
O=C1CN(C(=O)COc2ccc(F)cc2Br)c2ccccc2N1	none
O=C(Nc1ccc([N+](=O)[O-])cc1)Nc1ccc(N2CCOCC2)c2nonc12	MPTP inh 96 | Rh123 counter 58
Cn1c2c(c(=O)n1-c1ccccc1)CSCC2	none
COc1ccc(NC(=S)NC(NC(=O)c2ccc(Cl)cc2Cl)C(Cl)(Cl)Cl)c([N+](=O)[O-])c1 (stereo not drawn)	MPTP inh 87 | Rh123 counter 54
CCOc1ccccc1C(=O)Nc1cc(Cl)ccc1O	MPTP inh 92 | Rh123 counter 76
CC1CCc2c(sc(NC(=O)CSc3ncn[nH]3)c2C#N)C1 (stereo not drawn)	MPTP inh 52 | Rh123 counter 26
C#CCOCCOCCOCCNc1nc(N2CCN(C(=O)[C@H]([C@@H](C)CC)n3cc([C@@H](N)CC(C)C)nn3)CC2)nc(N2CCN(C(=O)[C@H](CCCCN)n3cc([C@@H](N)C(C)CC)nn3)CC2)n1 (stereo partly drawn)	MPTP inh 76 | Rh123 counter inactive | MPTP swell DR 2.4 | MPTP cs DR inactive
N#CCCn1nc(-c2ccc([N+](=O)[O-])cc2)cc1Nc1ccccc1NC(=O)C(F)(F)F	MPTP inh 93 | Rh123 counter 91
CCCC(=O)NCc1ccc2c(c1)cc(C)n2C	none
CC(=O)c1cccc(N=c2scc(-c3ccc(S(=O)(=O)N4CCOCC4)cc3)n2CCO)c1	MPTP inh 97 | Rh123 counter 87
CC(C)(C)C1CCc2c(sc(NC(=O)CSc3ncn[nH]3)c2C#N)C1 (stereo not drawn)	MPTP inh 52 | Rh123 counter 66
CC1(C)CC2CC(C)(CN2S(=O)(=O)c2ccc(C(=O)Nc3ccc(S(=O)(=O)N4CCOCC4)cc3)cc2)C1 (stereo not drawn)	none
Cc1ccc(Nc2nc(CSc3n[nH]c(N)n3)cs2)cc1	none
O=C(NC1CCSc2ccccc21)c1cccc(OC(F)F)c1 (stereo not drawn)	none
CCOC(=O)C1(CCOc2ccccc2)CCN(Cc2ccccc2O)CC1	none
CCOC(=O)c1ccc(N2CCN(c3ccc(F)cc3)CC2)c(NC(=O)Nc2cccc(OC)c2)c1	MPTP inh 92 | Rh123 counter 84
CCOC(=O)c1ccc(NC(=O)Cc2coc3cc4c(cc23)CCC4)cc1	MPTP inh 87 | Rh123 counter 92
Fc1ccc(Oc2nccc(-c3ccc(Cl)cc3)n2)cc1	none
C[C@H](NC(=O)c1ccc(C(C)(C)C)cc1)C(=O)N1CCOCC1	none
O=C(Nc1ccc([N+](=O)[O-])cc1)c1cccc([N+](=O)[O-])c1	none (no result: ATG4B inhibitor)
COC(=O)c1ccc(N2CCOCC2)c(NC(=O)c2ccco2)c1	none
CCC(C)[C@H]1CNC(=O)C(=O)N1CC1CCCCC1 (stereo partly drawn)	none (no result: ATG4B inhibitor)
COc1cc(/C=C/c2sc3ccccc3[n+]2CCCS(=O)(=O)[O-])ccc1O	MPTP inh 56 | Rh123 counter inactive
Cc1ccccc1NC(=S)NCCO	none
COc1cccc(-c2csc(N3CCN(C(=S)Nc4ccc(Cl)cc4)CC3)n2)c1	MPTP inh 64 | Rh123 counter 70
O=C(CNC(=O)C1CCCCC1)NC1CCCCC1	none
CN1CCCC(CC2c3ccccc3Sc3ccccc32)C1 (stereo not drawn)	MPTP inh 100 | Rh123 counter inactive | MPTP swell DR 9.4 | MPTP cs DR inactive
Cc1cccc(CSc2nc3sc(C)c(C)c3c(=O)n2Cc2ccco2)c1	none
Cc1cccc(C(=O)Oc2ccccc2/C=N/Nc2ccc([N+](=O)[O-])cc2)c1	MPTP inh 67 | Rh123 counter 78
CCOC(=O)C1(CCOc2ccccc2)CCN(Cc2ccc(OC)cc2)CC1	MPTP inh 87 | Rh123 counter 36
Cc1ccc(CNC(=S)NC2CCC(C(C)(C)C)CC2)cc1 (stereo not drawn)	MPTP inh 51.0 | Rh123 counter 106.1
Cc1cccc(C(=O)N/N=C/c2coc3ccccc3c2=O)c1	none
CC(=C\c1ccccc1)/C=C1/SC(=S)N(C(C(=O)O)C(C)C)C1=O (stereo not drawn)	none
COc1ccc(CNC(=S)NCc2ccc(F)cc2)cc1OC	none
COc1ccc(NC(=S)NC(NC(=O)c2ccccc2Cl)C(Cl)(Cl)Cl)c([N+](=O)[O-])c1 (stereo not drawn)	MPTP inh 66 | Rh123 counter 66
CSCC[C@H](NC(=O)c1nn(C)c(=O)c2ccccc12)c1nc2ccccc2[nH]1	none
Clc1ccc(-c2nc3ccccc3nc2-c2ccccc2)cc1	MPTP inh 55 | Rh123 counter inactive | MPTP swell DR 19 | MPTP cs DR inactive
